The text below walks through data of ChEMBL document CHEMBL1681779, “Design, synthesis and docking study of 5-amino substituted indeno[1,2-c]isoquinolines as novel topoisomerase I inhibitors” (Bioorg Med Chem, 2011).

The source made the active and inactive calls. The calls are words filed in the database; no cut-off is given here. A value given as a limit tells only on which side of the number the result lay.

One experiment deals with HL-60. As to the kind of experiment: Cytotoxicity against human HL60 cells by MTT assay. The experiment is classed as functional, cell-based.
The next experiment relates to HT-1080. As to the kind of experiment: Cytotoxicity against human HT1080 cells by sulforhodamine B assay. On the technique in general: The SRB assay estimates cell density from bound dye.
For another experiment, the system named is SNU-638. The experiment can be described thus: Cytotoxicity against human SNU638 cells by sulforhodamine B assay.
The next experiment has as its system A549. As to the kind of experiment: Cytotoxicity against human A549 cells by sulforhodamine B assay.
A further experiment concerns Col2. The experiment can be described thus: Cytotoxicity against human Col2 cells by sulforhodamine B assay.
The target of experiment [1] is T1, DNA topoisomerase 1 (Homo sapiens) (UniProt P11387).
T1 sequence (whole entry): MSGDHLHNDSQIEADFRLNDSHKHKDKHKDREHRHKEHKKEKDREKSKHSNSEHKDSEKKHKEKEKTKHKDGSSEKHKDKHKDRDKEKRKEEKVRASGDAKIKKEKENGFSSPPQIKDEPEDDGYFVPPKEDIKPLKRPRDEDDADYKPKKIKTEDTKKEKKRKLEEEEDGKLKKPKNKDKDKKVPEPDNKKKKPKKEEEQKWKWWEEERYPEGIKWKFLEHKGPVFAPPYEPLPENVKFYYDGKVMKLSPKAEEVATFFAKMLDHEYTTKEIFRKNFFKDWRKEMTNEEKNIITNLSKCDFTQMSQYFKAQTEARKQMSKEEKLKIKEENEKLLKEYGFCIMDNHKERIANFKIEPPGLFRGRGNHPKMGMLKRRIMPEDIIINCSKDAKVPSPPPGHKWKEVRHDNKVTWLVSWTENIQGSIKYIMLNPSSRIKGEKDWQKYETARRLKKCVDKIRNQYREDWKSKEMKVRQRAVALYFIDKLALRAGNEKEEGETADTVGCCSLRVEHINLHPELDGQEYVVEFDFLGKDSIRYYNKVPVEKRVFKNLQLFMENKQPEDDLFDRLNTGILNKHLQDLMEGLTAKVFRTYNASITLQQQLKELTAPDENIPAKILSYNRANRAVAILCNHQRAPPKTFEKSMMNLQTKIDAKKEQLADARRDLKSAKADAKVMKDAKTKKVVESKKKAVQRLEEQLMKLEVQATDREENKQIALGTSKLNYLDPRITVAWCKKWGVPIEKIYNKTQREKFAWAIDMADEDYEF
As to the kind of experiment: Inhibition of DNA topoisomerase 1-mediated supercoiled DNA relaxation at 0.1 mg/mL by agarose gel electrophoresis. A digest of the protocol: (§1)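 Relaxation assay with 500 ng supercoiled pBR322 DNA as substrate and 1 unit topo I. Reactions were run with or without compound, with camptothecin as reference, for 30 min at 37 °C.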

In experiment [2] the target is T1, DNA topoisomerase 1 (Homo sapiens). As to the kind of experiment: Inhibition of DNA topoisomerase 1 relative to 0.1 uM camptothecin. A digest of the protocol:
as §1

The subject of the next experiment is SK-MEL-2. The experiment can be described thus: Cytotoxicity against human SK-MEL-2 cells at 0.001 mg/ml. The experiment is classed as functional, cell-based.

In general, IC50 refers to the concentration at which inhibition is half-maximal. A higher IC50 goes with lower potency. Take `CCCCNc1nc2c(c3ccccc13)C(=O)c1ccccc1-2`: the IC50 in the experiment on HL-60 is over 100 µM; in the experiment with HT-1080, 48.2 µM; in the experiment with SNU-638, over 100 µM; in the experiment with A549 it was over 100 µM; with Col2 it was over 100 µM.

In the case of `OC1c2ccccc2-c2nc(N3CCOCC3)c3ccccc3c21` (stereo unspecified), the IC50 in the experiment with HL-60 is 99.2 µM; with HT-1080 it was over 100 µM; with SNU-638, over 100 µM; in the experiment with A549, 93.3 µM; in the experiment with Col2, over 100 µM.

As to `CCCCNc1nc2c(c3ccccc13)Cc1ccccc1-2`, the IC50 in the experiment on HL-60 was determined as 19.6 µM; with HT-1080, 4.39 µM; with SNU-638 it was 22.2 µM; in the experiment on A549, 27.7 µM; with Col2, 75.2 µM. For the same compound, the inhibition entry in experiment [1] was “Active”.

Take `CC(=O)OC1c2ccccc2-c2nc(N3CCOCC3)c3ccccc3c21` (stereo unspecified): the IC50 with HL-60 was 15.9 µM; with HT-1080, 58.3 µM; in the experiment with SNU-638, 6.99 µM; in the experiment on A549 it was 8.3 µM; with Col2, 7.87 µM.

Regarding `CCN1CCN(c2nc3c(c4ccccc24)Cc2ccccc2-3)CC1`, the IC50 in the experiment with HL-60 amounted to 9.98 µM; in the experiment with HT-1080, 19 µM; in the experiment with SNU-638, 3.25 µM; in the experiment with A549 it was 8.19 µM; in the experiment on Col2, 7.74 µM. Besides, in experiment [1], the inhibition result was “Active”.

For `CN1CCN(c2nc3c(c4ccccc24)C(C)(O)c2ccccc2-3)CC1` (stereo unspecified), the IC50 with HL-60 came out at 79.9 µM; with HT-1080, 22.2 µM; in the experiment on SNU-638 it was 58.2 µM; with A549, 92.5 µM; in the experiment on Col2 it was 58 µM.

Take `NCCNc1nc2c(c3ccccc13)C(=O)c1ccccc1-2`: the IC50 in the experiment with HL-60 stood at 10.4 µM; with HT-1080 it was 9.6 µM; in the experiment with SNU-638, 1.68 µM; in the experiment on A549, 0.85 µM; in the experiment with Col2 it was 1.43 µM. Further, in experiment [2], the inhibition result is “Active”.

`c1ccc2c(c1)Cc1c-2nc(N2CCOCC2)c2ccccc12`: the IC50 was found to be 8.65 µM in the experiment on HL-60; 1.24 µM with HT-1080; 2.58 µM in the experiment on SNU-638; 5.69 µM with A549; 4.42 µM with Col2. Moreover, in experiment [1], the inhibition result was “Active”.

As to `O=C1c2ccccc2-c2nc(N3CCOCC3)c3ccccc3c21`, the IC50 is over 100 µM with HL-60; 69.2 µM with HT-1080; over 100 µM in the experiment with SNU-638; over 100 µM in the experiment on A549; 96.9 µM in the experiment on Col2.

Consider `O=C1c2ccccc2-c2nc(N3CCNCC3)c3ccccc3c21`, for which the IC50 amounted to 4.68 µM with HL-60; 2.01 µM with HT-1080; 8.25 µM with SNU-638; 8.52 µM in the experiment with A549; 7.99 µM in the experiment on Col2. Moreover, the inhibition result in experiment [2] and in experiment [1] was “Active” each time.

On to `CN1CCCN(c2nc3c(c4ccccc24)Cc2ccccc2-3)CC1`, for which the IC50 was found to be 3.33 µM in the experiment on HL-60; 0.25 µM with HT-1080; 8.24 µM with SNU-638; 5.46 µM in the experiment with A549; 2.13 µM with Col2. The inhibition result in experiment [1] was “Active”.

For the compound `CCN1CCN(c2nc3c(c4ccccc24)C(=O)c2ccccc2-3)CC1`, the IC50 with HL-60 amounted to 4.21 µM; with HT-1080 it was 1.23 µM; in the experiment on SNU-638, 5.85 µM; in the experiment on A549, 7.1 µM; in the experiment with Col2, 6.45 µM. For the same compound, the inhibition entry in experiment [2] and in experiment [1] was “Active” in each case.

For the compound `CCN1CCN(c2nc3c(c4ccccc24)C(O)c2ccccc2-3)CC1` (stereo unspecified), the IC50 in the experiment on HL-60 was determined as 29.4 µM; in the experiment on HT-1080, 8.66 µM; with SNU-638 it was 18.9 µM; in the experiment with A549, 20.9 µM; in the experiment on Col2 it was 19.2 µM.

Turning to `CN1CCN(c2nc3c(c4ccccc24)C(O)c2ccccc2-3)CC1` (stereo unspecified), the IC50 in the experiment on HL-60 is 13.4 µM; with HT-1080 it was 4.87 µM; in the experiment with SNU-638, 9.01 µM; with A549, 18.1 µM; with Col2 it was 28.3 µM.

With `CCCCCCC1(O)c2ccccc2-c2nc(N3CCN(C)CC3)c3ccccc3c21` (stereo unspecified), the IC50 was determined as 8.55 µM with HL-60; 2.57 µM in the experiment with HT-1080; 12.4 µM in the experiment with SNU-638; 7.21 µM in the experiment on A549; 6.24 µM in the experiment with Col2. Further, the inhibition entry in experiment [2] is “Active”.

As to `CN1CCN(c2nc3c(c4ccccc24)Cc2ccccc2-3)CC1`, the IC50 in the experiment with HL-60 was 5.87 µM; with HT-1080, 3.85 µM; in the experiment on SNU-638 it was 19.8 µM; in the experiment on A549, 11.4 µM; in the experiment on Col2, 10.1 µM. In addition, the inhibition result in experiment [1] is “Active”.

For `CN1CCN(c2nc3c(c4ccccc24)C(=O)c2ccccc2-3)CC1`, the 50% inhibitory concentration (IC50) in the experiment with HL-60 came to 6.35 µM; in the experiment on HT-1080 it was 5.36 µM; in the experiment with SNU-638, 7.98 µM; in the experiment on A549, 8.19 µM; in the experiment on Col2, 7.77 µM. Moreover, the inhibition result in experiment [2] and in experiment [1] was “Active” in each case.

On to `CN1CCCN(c2nc3c(c4ccccc24)C(=O)c2ccccc2-3)CC1`, for which the IC50 in the experiment on HL-60 was 1.28 µM; in the experiment with HT-1080, 0.54 µM; in the experiment on SNU-638, 1.36 µM; with A549 it was 1.05 µM; in the experiment with Col2, 0.27 µM. Further, the inhibition entry in experiment [2] and in experiment [1] was “Active” in each case.

Regarding `CC1c2ccccc2-c2c1c1ccccc1c(=O)n2C` (stereo unspecified), the result in the experiment with SK-MEL-2 was Active.
